Counter-ions that a name gives are not always drawn. Activity calls are given as the source filed them. The calls are words filed in the database; no cut-off is given here.
How the values were obtained:
[1] = biological target: T1, Bifunctional dihydrofolate reductase-thymidylate synthase (Plasmodium falciparum K1, UniProt P13922); experiment: Inhibition of Plasmodium falciparum DHFR
How it was run: (§1)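 Purified PfDHFR was preincubated with graded compound concentrations for 15 min on ice in 100 uM NADPH, 50 mM TES pH 7.0, 1 mM EDTA, 75 mM 2-mercaptoethanol and 1 mg/mL BSA. DHF was then added to start the reaction, and NADPH oxidation was followed at 340 nm. IC50 came from percent-inhibition versus concentration plots, three independent experiments.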

[2] = biological target: T2, Falcipain 2 (Plasmodium falciparum) (UniProt Q9N6S8); experiment: Inhibition of Plasmodium falciparum FP2 at 10 uM using Z-Leu-Arg-AMC as substrate preincubated for 30 min followed by substrate addition measured after 30 mins by spectrofluorimetric method
T2 sequence (whole entry): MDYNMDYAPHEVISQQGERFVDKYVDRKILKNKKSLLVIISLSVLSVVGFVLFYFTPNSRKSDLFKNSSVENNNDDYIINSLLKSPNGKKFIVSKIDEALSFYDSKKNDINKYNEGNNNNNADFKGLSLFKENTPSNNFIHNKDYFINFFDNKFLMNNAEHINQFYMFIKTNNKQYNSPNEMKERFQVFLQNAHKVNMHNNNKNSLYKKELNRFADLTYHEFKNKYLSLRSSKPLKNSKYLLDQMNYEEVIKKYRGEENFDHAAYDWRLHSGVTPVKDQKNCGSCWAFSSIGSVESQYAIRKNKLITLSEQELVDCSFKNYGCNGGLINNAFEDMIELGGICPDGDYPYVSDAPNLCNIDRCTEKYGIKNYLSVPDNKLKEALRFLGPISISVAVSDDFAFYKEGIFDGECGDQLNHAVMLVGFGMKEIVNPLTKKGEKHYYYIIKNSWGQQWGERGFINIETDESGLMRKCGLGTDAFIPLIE
How it was run: (§2)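 FP-2 (30 nM) was preincubated 30 min at room temperature with compound in 100 mM sodium acetate, 10 mM DTT, pH 5.5, with DMSO at most 1%. The fluorescence increase was then monitored for 30 min at room temperature. Percent inhibition was screened at 10 µM. IC50 values were fitted from percent inhibition versus concentration, using three independent experiments.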

[3] = biological target: Bifunctional dihydrofolate reductase-thymidylate synthase (Plasmodium falciparum K1) (UniProt P13922); experiment: Inhibition of Plasmodium falciparum DHFR at 10 uM using DHF as substrate preincubated for 15 mins followed DHF addition measured after 15 mins by spectrophotometric method
How it was run: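 Purified P. falciparum DHFR was preincubated 15 min on ice with compound in 100 uM NADPH, 50 mM TES pH 7.0, 1 mM EDTA, 75 mM 2-mercaptoethanol and 1 mg/mL BSA. DHF was then added to start the reaction. NADPH oxidation was followed at 340 nm, and percent inhibition was taken at 10 µM.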

[4] = biological target: T3, Falcipain 2 (Plasmodium falciparum, UniProt Q9N6S8); experiment: Inhibition of Plasmodium falciparum FP2 using Z-Leu-Arg-AMC as substrate preincubated for 30 min followed by substrate addition measured after 30 mins by spectrofluorimetric method; how it was run: as §2
T3 sequence (Q9N6S8 whole entry): T2 sequence (whole entry)

[5] = biological target: T1, Bifunctional dihydrofolate reductase-thymidylate synthase; experiment: Inhibition of Plasmodium falciparum DHFR using DHF as substrate preincubated for 15 mins followed DHF addition measured after 15 mins by spectrophotometric method; how it was run: as §1
[6] = tested on: Plasmodium falciparum; experiment: Antimalarial activity against mid-ring stage of multidrug-sensitive Plasmodium falciparum 3D7 infected in human O-positive erythrocytes after 72 hrs by SYBR Green I dye-based fluorescence assay; assay type: functional, organism-based; conditions: 3D7, 72 h
How it was run: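 Cultures were synchronised with 5% sorbitol to over 80% rings, and parasites at mid-ring stage (6–10 h post-invasion) were used at 1% parasitemia and 2% hematocrit. […] Growth ran 72 h at 37 °C under 5% CO₂, 5% O₂, 90% N₂. Cells were lysed in saponin/Triton X-100 buffer with 5X SYBR Green I, kept 2 h in the dark, and fluorescence was read at 485/535 nm.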

[7] = tested on: Plasmodium berghei; experiment: In vivo antimalarial activity against Plasmodium berghei ANKA infected in BALB/c mouse assessed as reduction in parasitemia at 20 mg/kg, po administered daily for 4 days by Giemsa staining-based method; assay type: functional, organism-based
How it was run: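 BALB/c mice were infected with P. berghei ANKA. Starting 24 h later, they received 20 mg/kg test compound or control orally once daily for 4 days. Parasitemia was counted on Giemsa-stained blood smears every day over 10 days.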

[8] = tested on: Plasmodium falciparum; experiment: Antimalarial activity against mid-ring stage of chloroquine-resistant Plasmodium falciparum Dd2 infected in human O-positive erythrocytes after 72 hrs by SYBR Green I dye-based fluorescence assay; assay type: functional, organism-based; conditions: Dd2, 72 h
How it was run: (§3)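 Sorbitol-synchronised (>80% ring) […] cultures were used at the mid-ring stage (6-10 h post-invasion), at 1% parasitemia and 2% hematocrit, with serial compound dilutions (Dd2 top concentration 10 µM). Incubation was 72 h at 37 °C under 5% CO₂/5% O₂/90% N₂. Cells were then lysed with saponin/Triton X-100 buffer containing 5X SYBR Green I, kept 2 h in the dark, and read at ex 485/em 535 nm.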

[9] = tested on: Plasmodium falciparum; experiment: Antimalarial activity against mid-ring stage of Plasmodium falciparum Fab9 infected in human O-positive erythrocytes after 72 hrs by SYBR Green I dye-based fluorescence assay; assay type: functional, organism-based; conditions: Fab9, 72 h; how it was run: as §3
[10] = tested on: Plasmodium falciparum; experiment: Antimalarial activity against mid-ring stage of Plasmodium falciparum GB4 infected in human O-positive erythrocytes after 72 hrs by SYBR Green I dye-based fluorescence assay; assay type: functional, organism-based; conditions: GB4, 72 h; how it was run: as §3
[11] = biological target: T3, Falcipain 2; experiment: Inhibition of Plasmodium falciparum FP2; how it was run: as §2
[12] = tested on: Plasmodium falciparum; experiment: Antimalarial activity against mid-ring stage of multidrug-sensitive Plasmodium falciparum 3D7 infected in human O-positive erythrocytes at 20 uM after 72 hrs by SYBR Green I dye-based fluorescence assay; assay type: functional
[13] = tested on: Plasmodium falciparum; experiment: Antimalarial activity against mid-ring stage of chloroquine-resistant Plasmodium falciparum Dd2 infected in human O-positive erythrocytes at 20 uM after 72 hrs by SYBR Green I dye-based fluorescence assay; assay type: functional

Sequence of Bifunctional dihydrofolate reductase-thymidylate synthase (Plasmodium falciparum K1) (P13922 whole entry, looked up): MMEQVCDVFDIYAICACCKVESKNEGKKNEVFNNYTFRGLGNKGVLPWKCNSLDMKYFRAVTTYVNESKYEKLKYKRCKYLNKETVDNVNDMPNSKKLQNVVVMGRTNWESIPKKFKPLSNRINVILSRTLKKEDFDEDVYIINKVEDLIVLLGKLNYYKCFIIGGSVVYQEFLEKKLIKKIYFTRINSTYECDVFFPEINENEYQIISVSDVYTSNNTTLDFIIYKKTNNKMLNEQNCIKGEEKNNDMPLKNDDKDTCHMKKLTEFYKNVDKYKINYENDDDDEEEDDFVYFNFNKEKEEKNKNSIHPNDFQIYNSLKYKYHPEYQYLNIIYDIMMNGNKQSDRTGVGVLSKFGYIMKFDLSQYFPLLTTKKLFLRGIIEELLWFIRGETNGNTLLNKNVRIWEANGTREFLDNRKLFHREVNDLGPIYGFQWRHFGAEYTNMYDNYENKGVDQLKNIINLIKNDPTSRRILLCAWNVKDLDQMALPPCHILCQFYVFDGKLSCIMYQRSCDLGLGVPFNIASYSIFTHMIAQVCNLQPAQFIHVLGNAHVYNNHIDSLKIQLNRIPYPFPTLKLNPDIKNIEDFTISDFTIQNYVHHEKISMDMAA
T1 sequence (P13922 whole entry): as the sequence (P13922 whole entry, looked up) above

## Cc1nc(N)nc(N)c1OCCCOc1cc(Cl)c(Cl)cc1Cl
[1]
  IC50: 229 nM

## COc1cccc(C(=O)NCCc2ccc(CNc3ccc4nc(N)nc(N)c4c3)cc2)c1
[2]
  inhibition: 52.6%
[3]
  inhibition: 96.8%
[4]
  IC50: 6.2 µM
[5]
  IC50: 39.6 nM
[6]
  IC50: 60.5 nM
[7]
  Activity: Active
[8]
  IC50: 2200 nM

## C[C@@H]1CC[C@H]2[C@@H](C)C(=O)O[C@@H]3O[C@@]4(C)CC[C@@H]1[C@]32OO4 [ARTEMISININ]
[6]
  IC50: 4.1 nM
[7]
  Activity: Active
[9]
  IC50: 5.2 nM
[10]
  IC50: 2.2 nM

## CC1(C)N=C(N)N=C(N)N1OCCCOc1cc(Cl)c(Cl)cc1Cl
[1]
  IC50: 0.57 nM

## Nc1nc(N)c2cc(NCc3ccc(CCNC(=O)C4CCCCC4)cc3)ccc2n1
[2]
  inhibition: 66.6%
[3]
  inhibition: 96%
[4]
  IC50: 7.7 µM
[5]
  IC50: 226 nM

## Nc1nc(N)c2cc(NCc3ccc(CCNC(=O)c4ccc(Cl)cc4F)cc3)ccc2n1
[2]
  inhibition: 62.4%
[3]
  inhibition: 68.2%
[4]
  IC50: 9.1 µM

## Nc1nc(N)c2cc(NCc3ccc(CCNC(=O)CCc4ccccc4)cc3)ccc2n1
[2]
  inhibition: 55.2%
[3]
  inhibition: 98.6%
[4]
  IC50: 4.9 µM
[5]
  IC50: 185 nM

## COc1ccc(OC)c(CNc2ccc3nc(N)nc(N)c3c2Cl)c1
[1]
  IC50: 0.39 nM

## Nc1nc(N)c2cc(NCc3ccc(CCNC(=O)c4ccc(C(F)(F)F)cc4)cc3)ccc2n1
[2]
  inhibition: 21.5%
[3]
  inhibition: 96.4%
[5]
  IC50: 21.3 nM

## COc1ccc(C(=O)NCCc2ccc(CNc3ccc4nc(N)nc(N)c4c3)cc2)cc1OC
[2]
  inhibition: 31.3%
[3]
  inhibition: 100%
[5]
  IC50: 61.1 nM

## COc1cc(OC)cc(C(=O)NCCc2ccc(CNc3ccc4nc(N)nc(N)c4c3)cc2)c1
[2]
  inhibition: 41.1%
[3]
  inhibition: 100%
[5]
  IC50: 32.1 nM

## Nc1nc(N)c2cc(NCc3ccc(CCNC(=O)c4cccs4)cc3)ccc2n1
[2]
  inhibition: 67.6%
[3]
  inhibition: 97.4%
[4]
  IC50: 10 µM
[5]
  IC50: 84.1 nM
[6]
  IC50: 53.1 nM
[7]
  Activity: Active
[8]
  IC50: 1200 nM
[9]
  IC50: 14.2 nM
[10]
  IC50: 23.4 nM

## CCc1nc(N)nc(N)c1-c1ccc(Cl)cc1 [PYRIMETHAMINE]
[7]
  Activity: Active
[8]
  IC50: > 10000 nM

## CC1(C)N=C(N)N=C(N)N1c1ccc(Cl)cc1 [CHLORCYCLOGUANIL HYDROCHLORIDE]
[1]
  IC50: 1.5 nM

## Nc1nc(N)c2cc(NCc3ccc(CCNC(=O)c4ccc5c(c4)OCCO5)cc3)ccc2n1
[2]
  inhibition: 34.9%
[3]
  inhibition: 100%
[5]
  IC50: 80.9 nM

## Nc1nc(N)c2cc(NCc3ccc(CCNC(=O)Cc4ccccc4)cc3)ccc2n1
[2]
  inhibition: 65%
[3]
  inhibition: 92.4%
[4]
  IC50: 7.6 µM
[5]
  IC50: 70.1 nM
[6]
  IC50: 266 nM

## Nc1nc(N)c2cc(NCc3ccc(CCNC(=O)c4ccc5c(c4)OCO5)cc3)ccc2n1
[2]
  inhibition: 59.2%
[3]
  inhibition: 100%
[4]
  IC50: 5.1 µM
[5]
  IC50: 26.2 nM
[6]
  IC50: 78.6 nM

## Nc1nc(N)c2cc(NCc3ccc(CCNC(=O)c4ccncc4)cc3)ccc2n1
[2]
  inhibition: 22.9%
[3]
  inhibition: 51.5%

## Nc1nc(N)c2cc(NCc3ccc(CCNC(=O)c4cccc(F)c4)cc3)ccc2n1
[2]
  inhibition: 49.8%
[3]
  inhibition: 98.5%
[5]
  IC50: 50.6 nM

## Nc1nc(N)c2cc(NCc3ccc(CCNC(=O)c4ccc([N+](=O)[O-])cc4)cc3)ccc2n1
[2]
  inhibition: 67%
[3]
  inhibition: 94.7%
[4]
  IC50: 10 µM
[5]
  IC50: 55.6 nM
[6]
  IC50: 105 nM

## O=C(CCc1ccc(S(=O)(=O)NCCc2ccccc2)cc1)Nc1ccc2c(c1)OCCO2
[11]
  IC50: 54.2 µM
[1]
  IC50: 35500 nM

## Nc1nc(N)c2cc(NCc3ccc(CCNC(=O)c4ccc(F)cc4)cc3)ccc2n1
[2]
  inhibition: 52.7%
[3]
  inhibition: 96.7%
[4]
  IC50: 6.7 µM
[5]
  IC50: 118 nM
[6]
  IC50: 391 nM

## CC(C)(C)C1CCC(C(=O)NCCc2ccc(CNc3ccc4nc(N)nc(N)c4c3)cc2)CC1 (stereo not drawn)
[2]
  inhibition: 55.8%
[3]
  inhibition: 99.9%
[4]
  IC50: 7.4 µM
[5]
  IC50: 290 nM

## Nc1nc(N)c2cc(NCc3ccc(CCNC(=O)c4ccc5ccccc5c4)cc3)ccc2n1
[2]
  inhibition: 46.4%
[3]
  inhibition: 100%
[5]
  IC50: 67.9 nM

## CCc1nnc(NC(=O)CCc2ccc(S(=O)(=O)Nc3ccc(F)cc3)cc2)s1
[2]
  inhibition: 64.7%
[11]
  IC50: 7 µM
[1]
  IC50: 6300 nM
[3]
  inhibition: 59.2%
[4]
  IC50: 7 µM
[5]
  IC50: 6300 nM
[12]
  Activity: 7.9%
[13]
  Activity: 6.2%

## COc1ccc(C(=O)NCCc2ccc(CNc3ccc4nc(N)nc(N)c4c3)cc2)cc1
[2]
  inhibition: 21.2%
[3]
  inhibition: 95.1%
[5]
  IC50: 157 nM

## COc1ccc(C(=O)NCCc2ccc(CNc3ccc4nc(N)nc(N)c4c3)cc2)cc1Cl
[2]
  inhibition: 37.6%
[3]
  inhibition: 51.2%

## Nc1nc(N)c2cc(NCc3ccc(CCNC(=O)c4ccccc4F)cc3)ccc2n1
[2]
  inhibition: 44.6%
[3]
  inhibition: 100%
[5]
  IC50: 180 nM

## CC(C)C[C@H](NC(=O)[C@@H]1O[C@H]1C(=O)O)C(=O)NCCCCN=C(N)N
[4]
  IC50: 0.0572 µM

## Nc1nc(N)c2cc(NCc3ccc(CCNC(=O)c4ccco4)cc3)ccc2n1
[2]
  inhibition: 28.9%
[3]
  inhibition: 97.8%
[5]
  IC50: 107 nM
